Measurements taken from publication PMC3559019 (Chemistry & biology, 2013).

Legend:
c-Src = c-Src (Homo sapiens, UniProt P12931); assay: In vitro kinase assay, c-Src; assay type: biochemical
Lck = Lck (Homo sapiens, UniProt P06239); assay: In vitro kinase assay, Lck; assay type: biochemical
Lyn = Lyn (Homo sapiens, UniProt P07948); assay: In vitro kinase assay, Lyn; assay type: biochemical
[1] = test system: Nef-defective (ΔNef) HIV-1 NL4-3; assay: Nef-defective HIV-1 replication in CEM-T4 cells; assay type: cell-based
HIV-1 NL4-3 = assay: HIV-1 infectivity in TZM-bl reporter cells; assay type: cell-based; conditions: luciferase 48 h
[2] = test system: Nef-dependent SFK activation; assay: Endogenous SFK activation in HIV-infected CEM-T4 cells; assay type: cell-based; conditions: 1.0 μM
Method in brief: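 CEM-T4 cells (1 × 10^5) were infected with 50 pg p24 equivalents/ml wild-type HIV-1 NL4-3, ΔNef mutant or Nef chimeras in 10 ml, with test compound (1 μM) or DMSO carrier. Cells were lysed 8 days later and SFKs were immunoprecipitated with a pan-specific antibody. Immunoblots used an anti-pY418 activation-loop antibody. Lysates were blotted for Gag, Nef and actin (loading control). Uninfected cells were included.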

[3] = test system: HIV-1 Nef Asn126 mutants (Ala, Leu, Gln); assay: Surface plasmon resonance, Nef Asn126 mutants; assay type: binding; conditions: SPR, B9 10 μM
SIV quasispecies ΔB670 = assay: SIV replication in CEM-174 cells; assay type: cell-based; conditions: Simian immunodeficiency virus, CEM174, 120 h, read-out: IC50, SIV replication
Method in brief: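 CEM-174 cells received test compound in DMSO over a range of concentrations, 1 h before infection with the pathogenic SIV quasispecies ΔB670. Replication was measured 5 d later as p27 Gag protein by ELISA.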

SIV ΔB670 = assay: SIV infectivity in TZM-bl reporter cells; assay type: cell-based; conditions: Simian immunodeficiency virus, read-out: IC50, SIV infectivity
Method in brief: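 TZM-bl reporter cells (2.5 × 10^4/well) were plated 8 h before infection to adhere. Test compound was pre-incubated with SIV ΔB670 for 4 h, then added to the cells (final 200 μl). After 48 h at 37 °C, cells were washed with PBS and lysed. Infectivity was read as luciferase luminescence.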

Nef dimerization = Nef dimerization (Human immunodeficiency virus type 1 group M subtype B, UniProt P03407); assay: BiFC assay for Nef dimerization in 293T cells; assay type: cell-based, HIV-1; conditions: 1–6 μM, 48 h
Nef dimerization, sequence (P03407 whole entry): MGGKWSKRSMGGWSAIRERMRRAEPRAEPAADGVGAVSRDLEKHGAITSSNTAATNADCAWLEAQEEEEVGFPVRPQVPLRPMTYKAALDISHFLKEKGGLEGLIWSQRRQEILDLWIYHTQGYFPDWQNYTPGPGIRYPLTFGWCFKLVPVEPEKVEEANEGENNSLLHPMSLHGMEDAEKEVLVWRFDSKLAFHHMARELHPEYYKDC

Lyn, sequence (P07948 whole entry, species assumed): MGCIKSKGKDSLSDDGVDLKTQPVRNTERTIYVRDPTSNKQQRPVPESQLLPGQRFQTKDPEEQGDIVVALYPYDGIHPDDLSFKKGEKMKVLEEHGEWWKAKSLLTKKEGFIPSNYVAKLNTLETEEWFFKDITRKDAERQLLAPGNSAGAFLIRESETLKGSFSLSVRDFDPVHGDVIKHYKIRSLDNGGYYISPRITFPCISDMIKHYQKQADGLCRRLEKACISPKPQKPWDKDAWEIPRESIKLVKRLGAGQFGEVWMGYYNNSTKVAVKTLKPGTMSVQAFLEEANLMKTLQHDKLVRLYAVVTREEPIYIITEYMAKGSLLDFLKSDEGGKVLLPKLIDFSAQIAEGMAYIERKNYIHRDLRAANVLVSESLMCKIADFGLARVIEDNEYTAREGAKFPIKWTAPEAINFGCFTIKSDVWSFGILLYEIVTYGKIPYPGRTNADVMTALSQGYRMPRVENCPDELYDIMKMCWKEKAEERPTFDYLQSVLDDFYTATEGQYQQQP
c-Src, sequence (P12931 whole entry, species assumed): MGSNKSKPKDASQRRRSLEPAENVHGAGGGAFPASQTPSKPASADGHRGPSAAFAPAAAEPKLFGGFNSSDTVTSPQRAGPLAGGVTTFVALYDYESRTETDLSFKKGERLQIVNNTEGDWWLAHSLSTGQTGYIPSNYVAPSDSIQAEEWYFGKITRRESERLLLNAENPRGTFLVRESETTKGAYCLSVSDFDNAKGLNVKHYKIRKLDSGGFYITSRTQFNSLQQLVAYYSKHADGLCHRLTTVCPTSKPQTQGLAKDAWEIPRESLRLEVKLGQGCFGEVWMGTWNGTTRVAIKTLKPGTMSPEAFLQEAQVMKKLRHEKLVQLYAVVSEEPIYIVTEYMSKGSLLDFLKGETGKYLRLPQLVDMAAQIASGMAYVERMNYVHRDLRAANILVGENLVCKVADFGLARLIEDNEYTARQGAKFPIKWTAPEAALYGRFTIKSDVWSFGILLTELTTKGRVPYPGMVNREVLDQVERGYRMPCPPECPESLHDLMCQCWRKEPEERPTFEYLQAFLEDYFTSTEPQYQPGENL
Lck, sequence (P06239 whole entry, species assumed): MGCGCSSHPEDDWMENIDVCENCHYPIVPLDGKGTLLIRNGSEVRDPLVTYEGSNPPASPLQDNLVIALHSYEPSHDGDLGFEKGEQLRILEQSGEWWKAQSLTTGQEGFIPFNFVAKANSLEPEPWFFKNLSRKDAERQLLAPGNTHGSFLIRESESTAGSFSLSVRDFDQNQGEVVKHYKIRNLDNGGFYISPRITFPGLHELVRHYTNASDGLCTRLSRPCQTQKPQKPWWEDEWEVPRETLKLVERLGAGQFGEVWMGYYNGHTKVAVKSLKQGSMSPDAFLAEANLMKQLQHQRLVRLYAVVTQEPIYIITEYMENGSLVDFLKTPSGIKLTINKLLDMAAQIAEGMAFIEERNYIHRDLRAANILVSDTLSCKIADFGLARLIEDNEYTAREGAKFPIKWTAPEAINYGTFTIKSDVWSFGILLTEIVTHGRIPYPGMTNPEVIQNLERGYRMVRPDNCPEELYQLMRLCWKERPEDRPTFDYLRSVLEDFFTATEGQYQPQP

NC(=S)n1nc(-c2ccc([N+](=O)[O-])cc2)c(/N=N/c2cccc(Cl)c2)c1O [B9, (E)-4-((3-chlorophenyl)diazenyl)-5-hydroxy-3-(4-nitrophenyl)-1H-pyrazole-1-carbothioamide]
IC50 (c-Src): > 20 µM
IC50 (Lck): > 20 µM
IC50 (Lyn): > 20 µM
Effect on Nef-defective HIV replication (chimera experiment) ([1]; 0.3 and 1.0 μM, 10 days): no effect
Effect on replication of Nef-defective HIV-1 ([1]; highest concentration tested 3.0 μM): unaffected
Nef-mediated enhancement of HIV-1 infectivity (HIV-1 NL4-3): inhibited Nef-mediated enhancement of HIV-1 infectivity in a concentration-dependent manner
Nef-dependent SFK activation (pY418) [2]: completely inhibited
Binding to Nef Asn126 mutants [3]: none of these mutants demonstrated detectable binding
IC50 (SIV quasispecies ΔB670): ~1 µM
IC50 (SIV ΔB670): ~3 µM
Nef BiFC signal (Nef dimerization) (Nef dimerization): concentration-dependent loss
